Experimental data collected from several papers.
Protocols differ between the studies behind these lines.
CA12: Carbonic anhydrase 12 (CA12, Homo sapiens, UniProt O43570)
SLC6A3: Sodium-dependent dopamine transporter (SLC6A3, Homo sapiens, UniProt Q01959)
GHSR: Growth hormone secretagogue receptor type 1 (GHSR, Homo sapiens, UniProt Q92847)
DRD3: D(3) dopamine receptor (DRD3, Homo sapiens, UniProt P35462)
GLP1R: Glucagon-like peptide 1 receptor (GLP1R, Homo sapiens, UniProt P43220)
ACE: Angiotensin-converting enzyme (ACE, Homo sapiens, UniProt P12821)

`O=C(Nc1ccc2c(c1)C=CCP(=O)(O)O2)c1ccc(F)cc1` gave a Ki of 4 nM (CA12; enzyme activity; inhibitor; stopped-flow).
For `COC(=O)[C@H]1[C@@H](c2ccc(Cl)c(Cl)c2)C[C@@H]2CC[C@H]1N2CCCOCc1ccc2cc3ccccc3cc2c1`, the Ki was 51 nM (SLC6A3; ligand displacement; radioligand; pH 7.4).
The Ki of `O=C(Nc1ccc(C(F)(F)F)cc1)Nc1ccc2c(c1)C=CCP(=O)(O)O2` is reported as greater than 10000 nM (CA12; enzyme activity; inhibitor; stopped-flow).
With `CC[C@H](C)[C@H](NC(=O)[C@H](C)NC(=O)[C@H](C)NC(=O)[C@H](CCC(=O)O)NC(=O)[C@H](CCCNC(=N)N)NC(=O)[C@H](C)NC(=O)[C@H](CC(C)C)NC(=O)[C@H](CC(C)C)NC(=O)[C@H](CCCNC(=N)N)NC(=O)[C@H](CCCNC(=N)N)NC(=O)[C@H](C)NC(=O)[C@H](Cc1c[nH]cn1)NC(=O)[C@H](CCC(=O)O)NC(=O)[C@@H]1CCCN1C(=O)[C@H](CO)NC(=O)[C@H](CC(C)C)NC(=O)[C@H](Cc1ccccc1)NC(=O)[C@H](Cc1c[nH]c2ccccc12)NC(=O)[C@H](CO)NC(=O)CN)C(=O)N1CCC[C@H]1C(=O)N1CCC[C@H]1C(=O)N1CCC[C@H]1C(=O)N1CCC[C@H]1C(=O)N[C@H](C(=O)N1CCC[C@H]1C(=O)N1CCC[C@H]1C(=O)N1CCC[C@H]1C(=O)O)C(C)C` the EC50 was 190 nM (GHSR; calcium signal; agonist; fluorescence).
For `Cc1[nH]c(C)c(S(=O)(=O)Nc2ccc(S(=O)(=O)F)c(F)c2)c1C(=O)N1CCC(F)(F)C1`, the IC50 was 6.5 µM (DRD3; β-arrestin recruitment; antagonist).
The IC50 of `CC[C@H](C)[C@H](NC(=O)[C@H](Cc1ccccc1)NC(=O)[C@H](CC(=O)O)NC(=O)[C@H](CCCNC(=N)N)NC(=O)[C@@H](NC(=O)[C@H](C)NC(=O)[C@H](CCCCN)NC(=O)[C@H](CCCNC(=N)N)NC(=O)[C@H](CCC(=O)O)NC(=O)[C@H](CC(C)C)NC(=O)[C@H](CC(C)C)NC(=O)[C@H](CCC(=O)O)NC(=O)[C@H](CC(=O)O)NC(=O)[C@H](Cc1c[nH]c2ccccc12)NC(=O)[C@H](CC(C)C)NC(=O)[C@H](CO)NC(=O)[C@@H](NC(=O)[C@H](Cc1ccccc1)NC(=O)[C@H](CCC(=O)O)NC(=O)[C@H](CC(C)C)NC(=O)[C@H](CCC(=O)O)NC(=O)CNC(=O)[C@@H]1CCCN1)[C@@H](C)O)C(C)C)C(=O)N[C@@H](C)C(=O)N[C@@H](Cc1c[nH]cn1)C(=O)N[C@@H](CC(C)C)C(=O)N[C@@H](CCCCN)C(=O)N[C@@H](CCC(N)=O)C(=O)O` is reported as 1.61 µM (GLP1R; calcium signal; antagonist; fluorescence).
With `CC(C)[C@H](NC(=O)[C@@H](N)CCC(=O)O)C(=O)N[C@@H](CC(N)=O)C(=O)N[C@@H](Cc1ccc(O)cc1)C(=O)N[C@@H](CC(=O)O)C(=O)O` the IC50 was roughly 1550 µM (ACE; enzyme activity; inhibitor).
With `CC(C)C[C@H](NC(=O)[C@H](Cc1ccc(O)cc1)NC(=O)[C@@H](N)C(C)C)C(=O)N[C@@H](CCC(=O)O)C(=O)N[C@@H](CCC(N)=O)C(=O)O` the IC50 was 27.9 µM (ACE; enzyme activity; inhibitor; absorbance).
The IC50 of `CC[C@H](C)[C@H](NC(=O)[C@H](C)NC(=O)[C@H](C)NC(=O)[C@H](CCC(=O)O)NC(=O)[C@H](CCCNC(=N)N)NC(=O)[C@H](C)NC(=O)[C@H](CC(C)C)NC(=O)[C@H](CC(C)C)NC(=O)[C@H](CCCNC(=N)N)NC(=O)[C@H](CCCNC(=N)N)NC(=O)[C@H](CC(C)C)NC(=O)[C@H](Cc1c[nH]cn1)NC(=O)[C@H](CCC(=O)O)NC(=O)[C@@H]1CCCN1C(=O)[C@H](CO)NC(=O)[C@H](CC(C)C)NC(=O)[C@H](Cc1ccccc1)NC(=O)[C@H](Cc1ccc(O)cc1)NC(=O)[C@H](CO)NC(=O)CN)C(=O)N1CCC[C@H]1C(=O)N1CCC[C@H]1C(=O)N1CCC[C@H]1C(=O)N1CCC[C@H]1C(=O)N[C@H](C(=O)N[C@@H](CC(C)C)C(=O)N1CCC[C@H]1C(=O)N[C@@H](CC(C)C)C(=O)O)C(C)C` is reported as 1.1 µM (GHSR; calcium signal; antagonist; fluorescence).
`Cc1[nH]c(C)c(S(=O)(=O)Nc2ccc(S(=O)(=O)F)c(Cl)c2)c1C(=O)N1CCC(F)(F)C1` has an IC50 of 0.93 µM (DRD3; β-arrestin recruitment; antagonist).
The IC50 of `CC(C)C[C@H](NC(=O)[C@@H](NC(=O)[C@@H](NC(=O)[C@@H]1CCCN1C(=O)[C@@H](N)CCC(=O)O)C(C)C)[C@@H](C)O)C(=O)N[C@H](C(=O)O)[C@@H](C)O` is reported as roughly 872 µM (ACE; enzyme activity; inhibitor).
For `O=C(Nc1cccc(F)c1)Nc1ccc2c(c1)C=CCP(=O)(O)O2`, the Ki was greater than 10000 nM (CA12; enzyme activity; inhibitor; stopped-flow).
With `CC(C)C[C@H](NC(=O)[C@H](CCC(=O)O)NC(=O)[C@H](C)NC(=O)[C@@H](NC(=O)[C@H](Cc1ccccc1)NC(=O)[C@H](CC(C)C)NC(=O)[C@H](CCCNC(=N)N)NC(=O)[C@H](C)NC(=O)[C@H](C)NC(=O)[C@H](CCCCN)NC(=O)[C@H](CCC(=O)O)NC(=O)[C@H](CO)NC(=O)[C@H](CC(C)C)NC(=O)[C@H](Cc1ccc(O)cc1)NC(=O)[C@H](CCC(=O)O)NC(=O)[C@H](CC(=O)O)NC(=O)[C@H](CC(C)C)NC(=O)[C@H](CC(C)C)NC(=O)[C@H](CCC(=O)O)NC(=O)[C@@H](NC(=O)[C@H](Cc1ccccc1)NC(=O)[C@H](CCC(=O)O)NC(=O)[C@H](CCC(=O)O)NC(=O)[C@H](CCC(=O)O)NC(=O)[C@H](C)NC(=O)[C@@H](N)CO)[C@@H](C)O)C(C)C)C(=O)N[C@@H](CCCCN)C(=O)N[C@@H](CCCCN)C(=O)O` the IC50 was 15.7 µM (GLP1R; calcium signal; antagonist; fluorescence).
For `O=C(Nc1ccc2c(c1)C=CCP(=O)(O)O2)c1ccc2ccccc2c1`, the Ki was 27.2 nM (CA12; enzyme activity; inhibitor; stopped-flow).
The IC50 of `CC[C@H](C)[C@H](NC(=O)[C@H](Cc1ccccc1)NC(=O)[C@H](CCC(N)=O)NC(=O)[C@H](CCCNC(=N)N)NC(=O)[C@@H](NC(=O)[C@H](C)NC(=O)[C@H](CCCCN)NC(=O)[C@H](CCCNC(=N)N)NC(=O)[C@H](CCC(=O)O)NC(=O)[C@H](CC(C)C)NC(=O)[C@H](CC(C)C)NC(=O)[C@H](CCC(=O)O)NC(=O)[C@H](CO)NC(=O)[C@H](Cc1c[nH]c2ccccc12)NC(=O)[C@H](CC(C)C)NC(=O)[C@H](CO)NC(=O)[C@@H](NC(=O)[C@H](Cc1ccccc1)NC(=O)[C@H](CCC(=O)O)NC(=O)[C@H](CC(C)C)NC(=O)[C@H](CCC(=O)O)NC(=O)CNC(=O)[C@@H]1CCCN1)[C@@H](C)O)C(C)C)C(=O)N[C@@H](CCC(=O)O)C(=O)N[C@@H](CC(=O)O)C(=O)N[C@@H](CC(C)C)C(=O)N[C@@H](CCCCN)C(=O)N[C@@H](CCCCN)C(=O)O` is reported as 0.874 µM (GLP1R; calcium signal; antagonist; fluorescence).
With `Cc1[nH]c(C)c(S(=O)(=O)Nc2ccc(S(F)(F)(F)(F)F)c(Cl)c2)c1C(=O)N1CCC(F)(F)C1` the IC50 was 1.1 µM (DRD3; β-arrestin recruitment; antagonist).
With `O=C(Nc1ccc2c(c1)C=CCP(=O)(O)O2)c1cccs1` the Ki was 74.6 nM (CA12; enzyme activity; inhibitor; stopped-flow).
`CCC(CNc1nc(-c2cn3ccnc3cc2C)nc2ccccc12)c1ccccc1` (centres unmarked) has an IC50 of 9.86 µM (SLC6A3; transporter uptake; inhibitor; radiometric).
For `N#C[Se]Cc1cc(=O)oc2cc(O)ccc12`, the Ki was 93.3 nM (CA12; enzyme activity; inhibitor; stopped-flow).
With `O=C(Nc1ccc2c(c1)C=CCP(=O)(O)O2)c1ccc(Br)cc1` the Ki was 84.4 nM (CA12; enzyme activity; inhibitor; stopped-flow).
